Results taken from ChEMBL document CHEMBL1132185, “3-O-Desacyl monophosphoryl lipid A derivatives: synthesis and immunostimulant activities” (J Med Chem, 1999).

Legend:
[1] = (§1) lethal toxicity produced when compound is administered along with […] (iv); assay type: organism-based, Homo sapiens; conditions: mouse, in vivo
Homo sapiens = species on record: Homo sapiens; experiment: Relative ex vivo cytokine induction in human whole blood stimulated with 10 ug/mL (done by ELISA)for Interleukin (IL1-beta); assay type: functional
Procedure, shortened: (§2)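 Heparinized whole blood from one healthy human volunteer, 0.45 mL, was mixed with 0.05 mL PBS (pH 7.4) containing test compound. It was incubated 4 h at 37 °C with shaking, then diluted with 1.5 mL PBS and centrifuged. Supernatant TNF-α and IL-1β were quantified in duplicate by sandwich ELISA.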

[2] = Ability to induce iNOS gene expression assessed in an in vitro system utilizing peritoneal exudate cells(PEC) from Propionibacterium acnes-primed mice; assay type: functional; conditions: Mus musculus; read-out: ED50 (the source's name)
Procedure, shortened: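 ICR mice (female, 4-8 weeks) primed i.p. on day 0 with 1 mg heat-killed P. acnes in 0.2 mL saline; peritoneal exudate cells harvested day 4, adhered at 2 × 10^5 cells/well, nonadherent cells washed off. Test materials at various concentrations, in quadruplicate, in RPMI-1640 with 10% FCS for 24 h at 37 °C. Supernatant nitrite measured by Griess reaction; ED50 from nonlinear curve fit.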

Oryctolagus cuniculus [3] = experiment: Total temperature rise in three rabbits at a dose of 10 ug/kg; assay type: functional
Procedure, shortened: (§3)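 USP three-rabbit pyrogen test in New Zealand white rabbits (female, 1.5–5.0 kg). Stocks were 100 µg/mL in 10% aq EtOH, diluted in D5W and given into the marginal ear vein at 3 mL/kg. Rectal temperature was taken every 30 min for 3 h and the maximum rise over baseline recorded per rabbit. MPD is the dose giving a three-rabbit total rise ≥1.2 °C.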

[4] = molecular target: Tumor necrosis factor (Homo sapiens) (UniProt P01375); experiment: Relative ex vivo cytokine induction in human whole blood stimulated with 10 ug/mL (done by ELISA) for Tumor necrosis factor alpha; assay type: functional, tissue-based; procedure, shortened: as §2
Oryctolagus cuniculus [5] = species on record: Oryctolagus cuniculus; experiment: Minimum pyrogenic dose(MPD) was determined; assay type: functional; procedure, shortened: as §3
[6] = as §1; assay type: organism-based; conditions: in vivo
Mus musculus [7] = species on record: Mus musculus; experiment: Adjuvant activity was assessed by measuring tetanus toxoid-specific antibody responses in serum of mice immunised. (evaluated as IgG1); assay type: functional
Procedure, shortened: (§4)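 Mice immunised on day 0 and day 21 with tetanus toxoid (2 μg per 2 mL emulsion) plus test article in 2.5% oil-water emulsion (12% lecithin-squalene oil phase; 0.1% Tween 80-saline aqueous phase). Controls received toxoid in 2.5% oil-water vehicle. Sera were taken from the orbital plexus 14 days after the second injection, diluted 2-fold ×11 from 1:200 and tested individually by toxoid-coated ELISA. Values are test titer/vehicle control titer.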

Mus musculus [8] = species on record: Mus musculus; experiment: Adjuvant activity was assessed by measuring tetanus toxoid-specific antibody responses in serum of mice immunised. (evaluated as IgG2a); assay type: functional; procedure, shortened: as §4
Mus musculus [9] = species on record: Mus musculus; experiment: Adjuvant activity was assessed by measuring tetanus toxoid-specific antibody responses in serum of mice immunised. (evaluated as total Ig); assay type: functional; procedure, shortened: as §4
Mus musculus [10] = species on record: Mus musculus; experiment: Adjuvant activity was assessed by measuring tetanus toxoid-specific antibody responses in serum of mice immunised. (evaluated as IgG2b); assay type: functional; procedure, shortened: as §4

Tumor necrosis factor (Homo sapiens), sequence (P01375 whole entry): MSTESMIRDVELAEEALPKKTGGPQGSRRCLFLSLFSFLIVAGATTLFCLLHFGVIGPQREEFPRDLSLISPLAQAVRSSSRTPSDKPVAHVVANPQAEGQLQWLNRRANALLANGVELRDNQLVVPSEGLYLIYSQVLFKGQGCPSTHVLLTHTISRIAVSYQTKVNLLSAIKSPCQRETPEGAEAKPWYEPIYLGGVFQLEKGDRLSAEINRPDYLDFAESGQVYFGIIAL

SMILES | LD50 [1] [µg] | Induction (Homo sapiens) | EC50 [2] [ng/mL] | Fever response (Oryctolagus cuniculus [3]) [°C] | Induction [4] | MPD (Oryctolagus cuniculus [5]) [µg/kg] | LD50 [6] [µg] | Adjuvant activity (Mus musculus [7]) | Adjuvant activity (Mus musculus [8]) | Adjuvant activity (Mus musculus [9]) | Adjuvant activity (Mus musculus [10])
CCCCCCCCCCCC(=O)O[C@H](CCCCCCCCCCC)CC(=O)NC1C(O)OC(COC2OC(CO)C(OP(=O)(O)O)C(OC(=O)C[C@@H](CCCCCCCCCCC)OC(=O)CCCCCCCCCCC)C2NC(=O)C[C@@H](CCCCCCCCCCC)OC(=O)CCCCCCCCCCC)C(O)C1O.CCN(CC)CC (some centres undefined) | 0.04 | 2.9 | 1 | 5.3 | 4.6 | <2.5 |  |  |  |  | 
CCCCCCCCCCC[C@H](CC(=O)NC1C(O)OC(COC2OC(CO)C(OP(=O)(O)O)C(OC(=O)C[C@@H](CCCCCCCCCCC)OC(=O)CCCCC)C2NC(=O)C[C@@H](CCCCCCCCCCC)OC(=O)CCCCC)C(O)C1O)OC(=O)CCCCC.CCN(CC)CC (some centres undefined) |  |  | > 10000 | 1.7 |  | 10 | 4 |  |  |  | 
CCCCCCCCCCCCCCCC(=O)O[C@H](CCCCCCCCCCC)CC(=O)NC1C(O)OC(COC2OC(CO)C(OP(=O)(O)O)C(OC(=O)C[C@@H](CCCCCCCCCCC)OC(=O)CCCCCCCCCCCCC)C2NC(=O)C[C@@H](CCCCCCCCCCC)OC(=O)CCCCCCCCCCC)C(O)C1O.CCN(CC)CC (some centres undefined) | 1 | 1.4 | 10 | 0.6 | 1.6 | 15 |  |  |  |  | 
CCCCCCCCCCCCCC(=O)O[C@H](CCCCCCCCCCC)CC(=O)NC1C(O)OC(COC2OC(CO)C(OP(=O)(O)O)C(OC(=O)C[C@@H](CCCCCCCCCCC)OC(=O)CCCCCCCCCCCCC)C2NC(=O)C[C@@H](CCCCCCCCCCC)OC(=O)CCCCCCCCCCCCC)C(O)C1O.CCN(CC)CC (some centres undefined) | 1 | 3.4 | 5 | 0.3 | 1.7 | 15 |  | 4.5 | 14.6 | 8.2 | 4.5
CCCCCCCCCCC[C@H](CC(=O)NC1C(O)OC(COC2OC(CO)C(OP(=O)(O)O)C(OC(=O)C[C@@H](CCCCCCCCCCC)OC(=O)CCC)C2NC(=O)C[C@@H](CCCCCCCCCCC)OC(=O)CCC)C(O)C1O)OC(=O)CCC.CCN(CC)CC (some centres undefined) |  |  | > 10000 | 1.5 |  | 10 | 4.5 |  |  |  | 
CCCCCCCCCCC[C@H](CC(=O)NC1C(O)OC(COC2OC(CO)C(OP(=O)(O)O)C(OC(=O)C[C@@H](CCCCCCCCCCC)OC(=O)CCCCCCCCC)C2NC(=O)C[C@@H](CCCCCCCCCCC)OC(=O)CCCCCCCCC)C(O)C1O)OC(=O)CCCCCCCCC.CCN(CC)CC (some centres undefined) | 0.02 | 7.3 | 0.05 | 4.1 | 3 | <0.06 |  | 2.4 | 6 | 6.2 | 4.3
CCCCCCCCCCC[C@H](CC(=O)NC1C(O)OC(COC2OC(CO)C(OP(=O)(O)O)C(OC(=O)C[C@@H](CCCCCCCCCCC)OC(=O)CCCCCCC)C2NC(=O)C[C@@H](CCCCCCCCCCC)OC(=O)CCCCCCC)C(O)C1O)OC(=O)CCCCCCC.CCN(CC)CC (some centres undefined) |  |  | 0.3 | 3.9 |  | <2.5 | 0.2 |  |  |  | 
